Values after ≈ are worked out from the molar mass of the structure shown.
test system: Mycobacterium tuberculosis; assay: Antimycobacterial activity against multidrug-resistant Mycobacterium tuberculosis H37Rv after 28 days by agar dilution method; format: functional; settings: 672 h
In short: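 Agar dilution on Middlebrook 7H11 agar with OADC, run in duplicate at pH 7.4. The clinical isolate was resistant to isoniazid, rifampicin, ethambutol and ciprofloxacin. Inoculum from fresh slants was set to 1 mg/mL wet weight in 0.05% Tween 80 saline, diluted 10^-2 to about 10⁷ cfu/mL, and spotted onto 10-fold serial drug dilutions. Incubated at 37 °C and read at 28 days. MIC is the lowest concentration giving complete (99%) growth inhibition.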

SMILES	MIC [µM]
Cc1nnc(Sc2c(-c3ccc(Cl)cc3)nc3ccccc3c2-c2ccccc2)s1	3.5 (≈ 1.56 µg/mL)
Cc1nnc(Sc2c(-c3ccc(Br)cc3)nc3ccccc3c2-c2ccccc2)s1	3.2 (≈ 1.57 µg/mL)
c1ccc(-c2ccc(-c3nc4ccccc4c(-c4ccccc4)c3Sc3nnnn3-c3ccccc3)cc2)cc1	46.8 (≈ 25 µg/mL)
Cc1nnc(Sc2c(-c3ccc4ccccc4c3)nc3ccccc3c2-c2ccccc2)s1	13.5 (≈ 6.23 µg/mL)
Clc1ccc(-c2nc3ccccc3c(-c3ccccc3)c2Sc2nnnn2-c2ccccc2)cc1	50.8 (≈ 25 µg/mL)
CO[C@H]1/C=C/O[C@@]2(C)Oc3c(C)c(O)c4c(O)c(c(/C=N/N5CCN(C)CC5)c(O)c4c3C2=O)NC(=O)/C(C)=C\C=C\[C@H](C)[C@H](O)[C@@H](C)[C@@H](O)[C@@H](C)[C@H](OC(C)=O)[C@@H]1C [RIFAMPIN]	0.1 (≈ 0.0823 µg/mL)
Cc1nnc(Sc2c(-c3ccc(-c4ccccc4)cc3)nc3ccccc3c2-c2ccccc2)s1	6.4 (≈ 3.12 µg/mL)
COc1ccc(-c2nc3ccccc3c(-c3ccccc3)c2Sc2nnc(C)s2)cc1	28.3 (≈ 12.5 µg/mL)
Brc1ccc(-c2nc3ccccc3c(-c3ccccc3)c2Sc2nc3ccccc3s2)cc1	5.9 (≈ 3.1 µg/mL)
c1ccc(-c2c(Sc3nc4ccccc4s3)c(-c3ccc4ccccc4c3)nc3ccccc23)cc1	50.3 (≈ 25 µg/mL)
Brc1ccc(-c2nc3ccccc3c(-c3ccccc3)c2Sc2nnnn2-c2ccccc2)cc1	23.3 (≈ 12.5 µg/mL)
Clc1ccc(-c2nc3ccccc3c(-c3ccccc3)c2Sc2nc3ccccc3s2)cc1	12.9 (≈ 6.21 µg/mL)
c1ccc(-c2c(Sc3nnnn3-c3ccccc3)c(-c3ccc4ccccc4c3)nc3ccccc23)cc1	49.2 (≈ 25 µg/mL)
c1ccc(-c2nc3ccccc3c(-c3ccccc3)c2Sc2nc3ccccc3s2)cc1	55.9 (≈ 25 µg/mL)
Cc1nnc(Sc2c(-c3ccccc3)nc3ccccc3c2-c2ccccc2)s1	30.4 (≈ 12.5 µg/mL)
Cc1ccc(-c2nc3ccccc3c(-c3ccccc3)c2Sc2nc3ccccc3s2)cc1	54.3 (≈ 25 µg/mL)
COc1ccc(-c2nc3ccccc3c(-c3ccccc3)c2Sc2nnnn2-c2ccccc2)cc1	51.2 (≈ 25 µg/mL)
Cc1ccc(-c2nc3ccccc3c(-c3ccccc3)c2Sc2nnnn2-c2ccccc2)cc1	53 (≈ 25 µg/mL)
COc1ccc(-c2nc3ccccc3c(-c3ccccc3)c2Sc2nc3ccccc3s2)cc1	> 52.4
CC[C@@H](CO)NCCN[C@@H](CC)CO [ETHAMBUTOL]	7.6 (≈ 1.55 µg/mL)
NNC(=O)c1ccncc1 [ISONIAZID]	0.4 (≈ 0.0549 µg/mL)
c1ccc(-c2ccc(-c3nc4ccccc4c(-c4ccccc4)c3Sc3nc4ccccc4s3)cc2)cc1	47.2 (≈ 24.7 µg/mL)
Cc1ccc(-c2nc3ccccc3c(-c3ccccc3)c2Sc2nnc(C)s2)cc1	29.4 (≈ 12.5 µg/mL)
c1ccc(-c2nc3ccccc3c(-c3ccccc3)c2Sc2nnnn2-c2ccccc2)cc1	54.6 (≈ 25 µg/mL)

Source: ChEMBL document CHEMBL1828510, “Synthesis of 3-heteroarylthioquinoline derivatives and their in vitro antituberculosis and cytotoxicity studies” (Eur J Med Chem, 2011)
